FN deposit inh: inhibitors of fibronectin matrix deposition, primary screen, AH1F cells, Alexa488-fibronectin fluorescence, plate reader; actives 0.086% (n = 350,000); AH1F fibroblasts, overnight; inhibition, % at 12.6 µM;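 active = mean inhibition across replicates of 30% or more, regardless of how many single replicates reach that level; inconclusive = mean under 30% yet at least half of replicates reach 30%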;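 also: positive control wells lacked labelled fibronectin entirely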
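Assay system: AH1F fibroblasts / Quantity: 10000 cells per well / Medium: DMEM plus 2% serum, read in PBS / Reagent: labelled fibronectin 24 nM / Dosing: single dose, pinned / Times: 1 h cell attachment, overnight exposure to compound and label / Signal: fluorescence, ex 485 nm, em 525 nm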
SIRT5 inh: SIRT5 desuccinylase inhibitors, primary screen, biochemical, fluorescence imaging, single point, set 5; NAD-dependent protein deacylase sirtuin-5, mitochondrial (Homo sapiens), Q9NXA8; actives 1.1% (n = 330,000); Purified SirT5, succinyl-peptide AMC, trypsin-coupled fluorescence; inhibition, % at 15 µM; in the data active = inhibition above about 15%; inconclusive = no clear call, values can overlap the other calls
Target sequence (Q9NXA8 whole entry, looked up): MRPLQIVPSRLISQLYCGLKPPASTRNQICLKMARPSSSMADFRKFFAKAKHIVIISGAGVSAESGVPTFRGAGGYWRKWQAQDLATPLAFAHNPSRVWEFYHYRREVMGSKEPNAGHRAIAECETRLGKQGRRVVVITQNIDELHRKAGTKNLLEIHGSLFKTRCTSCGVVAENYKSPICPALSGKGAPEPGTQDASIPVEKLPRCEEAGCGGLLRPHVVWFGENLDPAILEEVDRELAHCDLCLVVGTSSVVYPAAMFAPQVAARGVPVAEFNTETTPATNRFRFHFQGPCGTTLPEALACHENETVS
DENV2 CPE: inhibitors of DENV2 cytopathic effect, primary screen, cell-based, plate reader, single concentration | actives 1.7% (n = 350,000) | DENV2-infected cells, cytopathic effect rescue | CPE inhibition, % at 9.99 µM; in the data active = CPE inhibition above about 20%, passing the limit was not always enough; inconclusive = no clear call, values can overlap the other calls; tested in BHK-21 cells;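 also: 0% = median of neutral control wells and 100% = median of positive control wells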
FGF22 binding: binders of human FGF22 protein, primary screen, FGF22 synaptogenesis inhibitor project, biophysical, thermal shift, single point | actives 1.5% (n = 340,000) | Fibroblast growth factor 22 (Homo sapiens), Q9HCT0 | activity (Tm shift, normalised), % at 9.99 µM | recombinant FGF22 thermal shift, SYPRO orange fluorescence; percent of sucrose octasulfate shift, DMSO zero;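 active = mean Tm shift, scaled 0 neutral to 100 positive control, at about 1.3% or above, every replicate too, limit read from the data; inconclusive = no clear call, values can overlap the other calls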
Target sequence (Q9HCT0 whole entry, looked up): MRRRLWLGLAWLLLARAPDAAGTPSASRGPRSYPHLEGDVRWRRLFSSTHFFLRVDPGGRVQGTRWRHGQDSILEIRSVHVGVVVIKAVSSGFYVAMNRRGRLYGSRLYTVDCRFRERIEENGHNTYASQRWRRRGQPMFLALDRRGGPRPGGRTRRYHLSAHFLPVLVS
XiGFP reactiv: activators of inactive X chromosome reactivation, primary screen, imaging, XiGFP fibroblasts, GFP high-content imaging, set 2 | actives 0.055% (n = 360,000) | activation, % at 7.58 µM | XiGFP mouse fibroblasts, % GFP-positive cells imaging, 3 d; cells co-treated with 5-aza-dC sensitizer; scaled so ellipticine positive control = 100%;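 active = mean normalized replicate activation at least 10% and every replicate at or above 10%; inconclusive = only one of the two criteria met; inactive = mean below 10% and not all replicates reach 10%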;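 also: 0% = median of on-plate neutral control wells and 100% = ellipticine 6 µM median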
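System: XiGFP fibroblasts, SV40-immortalized. Medium: DMEM plus 5-aza-dC sensitizer. Doses: single point. Timing: 3 d treatment, 15 min room-temperature fixation. Control set: ellipticine 6 µM.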
ARNT TACC3 PPI: disruptors of ARNT/TACC3 protein interaction, primary screen, biochemical, AlphaScreen, single concentration; Transforming acidic coiled-coil-containing protein 3 (Homo sapiens), Q9Y6A5; AlphaScreen His-ARNT PAS-B/GST-TACC3 binding, luminescence; TACC3 fragment carries E629A point mutation; inhibition, % at 9.99 µM; actives 0.66% (n = 390,000); AID 623870, 2012;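 active = mean inhibition of replicates at least 50% and at least half of replicates each reaching 50%; inconclusive = half or more replicates reach 50% but mean below 50%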;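 also: 0% = complete ARNT plus TACC3 wells and 100% = ARNT alone without TACC3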
Numbers without * were called inactive; u = inconclusive; x = no result given. Most compounds without a hit are left out; they make up all but 3.8% or so of the library.

SMILES	FN deposit inh	SIRT5 inh	DENV2 CPE	FGF22 binding	XiGFP reactiv	ARNT TACC3 PPI
CN(C)C(=O)c1ccc(-c2ccc([C@@H]3[C@@H](CO)N4C(=O)CN(C(=O)C5CCC5)C[C@H]34)cc2)cc1	-12.4	5.6	5.3	x	0.1	x
COc1ccc(NC(=O)c2ccc(-c3csc(C)n3)cc2)cc1	-6.4	4.5	0.5	-0.3	0.0	-7.4
CCC(=O)Nc1ccc2c(c1)OC[C@@H](C)N(C(=O)C1CC1)C[C@H](C)[C@H](OC)CN(C)C2=O	-2.2	-2.0	36.1*	x	0.1	x
COc1ccc(-c2ccc(C(=O)O)c(=O)[nH]2)cc1	1.1	-36.5	-4.5	43.6*	0.0	20.5
COc1ccc(C(=O)N/N=C/c2c(C)[nH]c(=O)[nH]c2=O)cc1	-4.0	4.2	-1.5	0.2	0.1	37.7*
N/C(=N\OS(=O)(=O)c1ccc2ccccc2c1)c1ccccn1	0.6	3.2	3.2	-0.1	0.1	58.7*
CCC(=O)Nc1ccc2c(c1)C(=O)N(C)[C@@H]1CC[C@@H](CC(=O)N3CCCCC3)O[C@@H]1CO2	-3.7	-4.9	2.9	0.1	0.2	-5.0
CCOC(=O)CCc1c(C)n[nH]c1C	-2.9	-1.0	19.8	43.0*	0.1	x
Cc1ccc(NC(=O)C(C)OC(=O)CSc2ccccc2)cc1 (centres undefined)	-10.2	x	-1.8	0.2	0.0	-24.9
CN1CCc2c1nc1ccccc1c2N=C1CCCN1Cc1ccccc1	2.8	-2.5	-4.8	43.2*	0.3	x
CCNC(=O)[C@@H]1[C@@H](CO)[C@@H]2Cn3c(ccc(-c4ccc(OC)cc4)c3=O)[C@@H]2N1Cc1nccs1	x	-48.9	3.8	-0.1	0.0	15.7
CCCNC(=O)N(C)C[C@H]1Oc2cc(C#C[C@@H](C)O)ccc2S(=O)(=O)N([C@H](C)CO)C[C@@H]1C	-11.8	1.1	18.2	0.0	0.0	-3.4
C[C@@H]1CN([C@@H](C)CO)C(=O)Cc2cc(NS(=O)(=O)c3ccccc3)ccc2O[C@H]1CN(C)Cc1ccc(Cl)c(Cl)c1	1.8	20.5*	-6.8	-0.5	-0.1	18.9
CCCNC(=O)N1C[C@@H](O)COC[C@@H]2O[C@H](CC(=O)OC)CC[C@H]21	3.7	-5.1	11.8	0.1	0.1	-4.3
CNC[C@@H]1Oc2ncccc2C(=O)N(C)C[C@H]1C	2.9	x	x	x	0.2	x
Cc1cccc(C)c1NC(=S)NC(C)CCc1ccccc1 (centres undefined)	0.0	-2.6	46.9*	-0.4	0.0	-1.3
COC(=O)C[C@H]1CC[C@H]2[C@@H](COc3ccc(NC(=O)c4ccc(C#N)cc4)cc3C(=O)N2C)O1	1.6	-2.4	-11.2	0.1	0.3	4.4
C[C@@H]1CN([C@H](C)CO)C(=O)c2cc(NC(=O)NC3CCCCC3)ccc2O[C@H]1CN(C)S(=O)(=O)c1ccccc1	-15.0	-0.6	-4.3	0.1	0.1	-1.8

Compound activity: PubChem BioAssay, Broad Institute
